The source of these data is ChEMBL document CHEMBL1142380, “Synthesis, in vitro characterization, and radiolabeling of reboxetine analogs as potential PET radioligands for imaging the norepinephrine transporter” (Bioorg Med Chem, 2008).

The structures appear in SMILES notation. A value given as a limit tells only on which side of the number the result lay.

The species named for assay [1] is Homo sapiens. The experiment in a line: Selectivity ratio of Ki for human DAT to Ki for human NET.
For assay [2], the target named is Sodium-dependent noradrenaline transporter (Homo sapiens, UniProt P23975). The experiment in a line: Displacement of [3H]nisoxetine from human NET expressed in HEK293 cells. In kind it is cell-based. A digest of the protocol:
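Membranes from HEK-293 cells stably expressing hNET (grown in DMEM, 10% FBS, Geneticin), 30–70 µg protein per tube, with [3H]nisoxetine. Buffer: 53 mM Tris, 320 mM NaCl, 5.3 mM KCl, pH 7.4 at 4 °C. Incubated 4 h at 4 °C. Competitor tested at 12 concentrations, 10^-13 to 10^-5 M, in triplicate. Filtered on PEI-soaked GF/B filters. Ki given as geometric mean of ≥3 assays.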
For orientation: Displacement assays read how much labelled ligand stays bound in the presence of the test substance.

Assay [3] deals with Sodium-dependent serotonin transporter (Homo sapiens, UniProt P31645). The experiment in a line: Displacement of [3H]citalopram from human SERT expressed in HEK293 cells. In kind it is cell-based. A digest of the protocol: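 Membranes from HEK-293 cells stably expressing hSERT, 30–70 µg protein, with [3H]citalopram. Buffer: 53 mM Tris, 126 mM NaCl, 5.3 mM KCl, pH 7.9. Incubated 2 h at room temperature. Competitor tested at 12 concentrations, 10^-13 to 10^-5 M, in triplicate. Ended by cold-buffer vacuum filtration on 0.3% PEI-soaked GF/B filters. Ki given as geometric mean of ≥3 separate assays.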

For assay [4], the species on record is Homo sapiens. The experiment in a line: Selectivity ratio of Ki for human SERT to Ki for human NET.
Assay [5] has as its target Sodium-dependent dopamine transporter (Homo sapiens, UniProt Q01959). The experiment in a line: Displacement of [125I]RTI-55 from human DAT expressed in HEK-293 cells.

Chain of Sodium-dependent serotonin transporter (P31645 whole entry): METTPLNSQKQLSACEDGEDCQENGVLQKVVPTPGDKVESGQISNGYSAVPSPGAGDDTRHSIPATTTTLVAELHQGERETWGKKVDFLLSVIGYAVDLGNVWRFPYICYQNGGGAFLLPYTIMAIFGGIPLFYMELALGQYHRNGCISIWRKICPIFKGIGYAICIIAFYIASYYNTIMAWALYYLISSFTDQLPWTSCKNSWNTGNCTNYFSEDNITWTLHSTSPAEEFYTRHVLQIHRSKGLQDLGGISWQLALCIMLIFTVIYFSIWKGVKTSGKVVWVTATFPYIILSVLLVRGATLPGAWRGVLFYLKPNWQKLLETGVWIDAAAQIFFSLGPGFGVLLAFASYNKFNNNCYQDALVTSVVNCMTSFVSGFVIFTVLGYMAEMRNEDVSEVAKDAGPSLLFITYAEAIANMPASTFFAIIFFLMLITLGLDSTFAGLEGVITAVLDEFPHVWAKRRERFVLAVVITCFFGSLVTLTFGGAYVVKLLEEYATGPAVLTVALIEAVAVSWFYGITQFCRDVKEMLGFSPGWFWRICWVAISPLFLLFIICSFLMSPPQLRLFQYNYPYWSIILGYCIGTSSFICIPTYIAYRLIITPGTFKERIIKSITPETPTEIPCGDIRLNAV
Chain of Sodium-dependent dopamine transporter (Q01959 whole entry): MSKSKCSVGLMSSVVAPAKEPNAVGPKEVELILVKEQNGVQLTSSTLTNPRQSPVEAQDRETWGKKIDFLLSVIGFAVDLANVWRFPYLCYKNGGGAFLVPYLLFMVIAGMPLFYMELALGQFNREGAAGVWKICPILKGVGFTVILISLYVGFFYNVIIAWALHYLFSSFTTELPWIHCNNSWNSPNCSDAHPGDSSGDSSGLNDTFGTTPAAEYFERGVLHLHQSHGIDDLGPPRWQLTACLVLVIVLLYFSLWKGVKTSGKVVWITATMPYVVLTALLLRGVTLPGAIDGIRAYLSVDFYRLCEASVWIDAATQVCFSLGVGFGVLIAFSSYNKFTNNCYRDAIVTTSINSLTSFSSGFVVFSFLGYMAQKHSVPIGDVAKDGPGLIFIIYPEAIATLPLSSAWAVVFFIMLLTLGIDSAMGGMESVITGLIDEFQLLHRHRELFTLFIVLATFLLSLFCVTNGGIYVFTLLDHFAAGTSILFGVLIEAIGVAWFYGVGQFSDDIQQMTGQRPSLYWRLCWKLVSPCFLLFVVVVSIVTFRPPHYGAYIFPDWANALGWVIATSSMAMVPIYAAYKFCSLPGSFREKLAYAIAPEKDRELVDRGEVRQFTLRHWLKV
Chain of Sodium-dependent noradrenaline transporter (P23975 whole entry): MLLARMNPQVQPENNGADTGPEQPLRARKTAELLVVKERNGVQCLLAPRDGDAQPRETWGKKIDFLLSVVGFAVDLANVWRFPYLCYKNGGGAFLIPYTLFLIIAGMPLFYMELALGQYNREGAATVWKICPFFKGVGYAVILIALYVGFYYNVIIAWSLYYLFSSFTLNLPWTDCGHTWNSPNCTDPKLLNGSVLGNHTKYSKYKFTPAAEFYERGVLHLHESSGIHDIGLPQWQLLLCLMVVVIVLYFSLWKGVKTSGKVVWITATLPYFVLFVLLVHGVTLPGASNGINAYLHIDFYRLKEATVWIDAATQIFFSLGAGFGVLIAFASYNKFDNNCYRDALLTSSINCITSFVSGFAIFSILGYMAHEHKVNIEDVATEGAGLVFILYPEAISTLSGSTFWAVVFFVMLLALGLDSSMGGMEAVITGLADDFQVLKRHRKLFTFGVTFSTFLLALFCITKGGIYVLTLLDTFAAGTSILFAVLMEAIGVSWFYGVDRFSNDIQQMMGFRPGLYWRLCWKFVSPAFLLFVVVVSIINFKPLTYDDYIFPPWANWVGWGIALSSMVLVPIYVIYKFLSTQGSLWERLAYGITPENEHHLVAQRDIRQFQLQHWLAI

For orientation: Ki means a measure of affinity in units of concentration, obtained from inhibition or displacement. Take `COc1ccccc1S[C@@H](c1ccccc1)[C@@H]1CNCCO1`: the Ratio Ki is above 4000 in the assay listed under Homo sapiens [1] and 13 in the assay listed under Homo sapiens [4]. Moreover, the Ki is 0.76 nM in assay [2], 9.69 nM in assay [3] and above 4000 nM in assay [5].
As for `FCCOc1ccccc1S[C@@H](c1ccccc1)[C@@H]1CNCCO1`, the values for the Ratio Ki in the assay filed under Homo sapiens [1] and in the assay listed under Homo sapiens [4] were above 10000 and 733, respectively. The figures for the Ki in assay [2], in assay [3] and in assay [5] were 1 nM, 733 nM and above 10000 nM, respectively.
Take `COc1ccccc1O[C@@H](c1ccccc1)[C@@H]1CNCCO1`: the Ratio Ki was above 10000 in the assay filed under Homo sapiens [1] and 195 in the assay filed under Homo sapiens [4]. Also, the inhibition constant Ki in assay [2] was 0.95 nM; in assay [3], 185 nM; in assay [5] it was above 10000 nM.
For `COC(=O)c1ccccc1O[C@@H](c1ccccc1)[C@@H]1CNCCO1`, the Ratio Ki was above 2000 in the assay listed under Homo sapiens [1] and 465 in the assay filed under Homo sapiens [4]. The inhibitory constant (Ki) was 1.32 nM in assay [2], 614 nM in assay [3] and above 3000 nM in assay [5].
Turning to `FCCCOc1ccccc1S[C@@H](c1ccccc1)[C@@H]1CNCCO1`, the Ratio Ki in the assay listed under Homo sapiens [1] was above 7000; in the assay listed under Homo sapiens [4] it was 100. Moreover, the inhibitory constant (Ki) was 1.21 nM in assay [2], 121 nM in assay [3] and above 9000 nM in assay [5].
Turning to `CSc1ccccc1O[C@@H](c1ccccc1)[C@@H]1CNCCO1`, the Ratio Ki is above 3000 in the assay filed under Homo sapiens [1] and 44 in the assay listed under Homo sapiens [4]. The inhibition constant (Ki) was 2.06 nM in assay [2], 90.9 nM in assay [3] and above 6000 nM in assay [5].
In the same order, the values of `COC(=O)c1ccccc1S[C@@H](c1ccccc1)[C@@H]1CNCCO1` are above 20000, 369, 1.35 nM, 498 nM and above 30000 nM.
